Assay results published in ChEMBL document CHEMBL4351017, “Selenocoumarins as new multitarget antiproliferative agents: Synthesis, biological evaluation and in silico calculations” (Eur J Med Chem, 2019).
The source made the active and inactive calls. No cut-off for these calls is given here.

Columns and labels:
SW1573 [1] = test: (§1) Resistance factor, ratio of GI50 for antiproliferative activity against human SW1573 cells over-expressing P-gp incubated for 48 hrs in presence of P-gp and CYP3A4/5 inhibitor verapamil by sulforhodamine assay to GI50 for antiproliferative activity against human SW1573 cells incubated for 48 hrs in presence of P-gp and CYP3A4/5 inhibitor verapamil by sulforhodamine B assay; format: functional
Procedure, shortened: (§2)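 Resistance factor: GI50 in SW1573/PGP divided by GI50 in wild-type SW1573. Both came from 48 h exposure, with or without 10 µM verapamil. GI50 values are from at least two independent experiments.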

SW1573 [2] = test: as §1, with “hrs in absence of P-gp” for “hrs in presence of P-gp”, “by sulforhodamine B assay to” for “by sulforhodamine assay to”; format: functional; procedure, shortened: as §2
SW1573 [3] = test: Antiproliferative activity against human SW1573 cells over-expressing P-gp incubated for 48 hrs in absence of P-gp and CYP3A4/5 inhibitor verapamil by sulforhodamine B assay; format: functional; details: SW1573, 48 h
Procedure, shortened: (§3)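 Wild-type and P-gp-overexpressing SW1573 cells were grown in RPMI 1640 with 1 mM glutamine, 5% FBS and antibiotics at 37 °C. Cells were exposed for 48 h to serial decimal dilutions, 0.001–100 µM, with or without 10 µM verapamil. GI50 values come from at least two independent experiments, with SD.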

HBL-100 = test: Antiproliferative activity against human HBL100 cells assessed as growth inhibition measured after 48 hrs by sulforhodamine B assay; format: functional; details: HBL-100, 48 h
Procedure, shortened: (§4)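 NCI protocol with minor modifications. DMSO stocks at 40 mM. Cells exposed for 48 h to serial decimal dilutions, 0.001–100 µM. GI50 in µM from at least two independent experiments, with SD.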

T47D [4] = test: Antiproliferative activity against human T47D cells assessed as growth inhibition measured after 48 hrs by sulforhodamine B assay; format: functional; procedure, shortened: as §4
SW1573 [5] = test: Antiproliferative activity against human SW1573 cells incubated for 48 hrs in presence of P-gp and CYP3A4/5 inhibitor verapamil by sulforhodamine B assay; format: functional; details: SW1573, 48 h; procedure, shortened: as §3
WiDr [6] = test: Antiproliferative activity against human WiDr cells assessed as growth inhibition measured after 48 hrs by sulforhodamine B assay; format: functional; procedure, shortened: as §4
SW1573 [7] = test: Antiproliferative activity against human SW1573 cells over-expressing P-gp incubated for 48 hrs in presence of P-gp and CYP3A4/5 inhibitor verapamil by sulforhodamine B assay; format: functional; details: SW1573, 48 h; procedure, shortened: as §3
[8] = (§5) Cytotoxicity against human hTERT-BJ cells assessed as growth inhibition measured after 48 hrs by sulforhodamine B assay; format: cell-based; details: hTERT-BJ cells
Procedure, shortened: as §4, with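 “modifications. Human tumour lines or fibroblasts in RPMI 1640 with 1 mM glutamine, 5% FBS and antibiotics, 37 °C, 5% CO2, low passage.” for “modifications.”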

HeLa [9] = test: Anticancer activity against human HeLa cells assessed as increase in ROS production at 10 uM measured after 48 hrs by ROS-GloTM H2O2 assay; format: functional, cell-based
Procedure, shortened: (§6)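 HeLa cells in RPMI 1640 with 1 mM glutamine, 5% FBS and antibiotics, 37 °C, 5% CO2. Exposed to compound at 1 or 10 µM for 48 h. ROS (H2O2) read with a non-lytic, HRP-free luminescent kit per the manufacturer.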

A549 = test: Antiproliferative activity against human A549 cells assessed as growth inhibition measured after 48 hrs by sulforhodamine B assay; format: functional; details: A549, 48 h; procedure, shortened: as §4
SW1573 [10] = test: Antiproliferative activity against human SW1573 cells incubated for 48 hrs in absence of P-gp and CYP3A4/5 inhibitor verapamil by sulforhodamine B assay; format: functional; details: SW1573, 48 h; procedure, shortened: as §3
HeLa [11] = test: Antiproliferative activity against human HeLa cells assessed as growth inhibition measured after 48 hrs by sulforhodamine B assay; format: functional; procedure, shortened: as §4
WiDr [12] = test: Potency index, ratio of GI50 for CDDP to test compound GI50 for antiproliferative activity against human WiDr cells; format: functional
T47D [13] = test: Potency index, ratio of GI50 for CDDP to test compound GI50 for antiproliferative activity against human T47D cells; format: functional
HeLa [14] = test: Anticancer activity against human HeLa cells assessed as increase in ROS production at 1 uM measured after 48 hrs by ROS-GloTM H2O2 assay; format: functional, cell-based; procedure, shortened: as §6
[15] = Selectivity index, ratio of GI50 for Cytotoxicity against human hTERT-BJ cells to ratio of GI50 for antiproliferative activity against human A549 cells; format: toxicity, cell-based; details: hTERT-BJ cells versus A549 cells, read-out: RatioGI50
[16] = Selectivity index, ratio of GI50 for Cytotoxicity against human hTERT-BJ cells to ratio of GI50 for antiproliferative activity against human WiDr cells; format: toxicity, cell-based; details: hTERT-BJ cells versus WiDr cells, read-out: RatioGI50
[17] = Selectivity index, ratio of GI50 for Cytotoxicity against human hTERT-BJ cells to ratio of GI50 for antiproliferative activity against human T47D cells; format: toxicity, cell-based; details: hTERT-BJ cells versus T47D cells, read-out: RatioGI50
[18] = Selectivity index, ratio of GI50 for Cytotoxicity against human hTERT-BJ cells to ratio of GI50 for antiproliferative activity against human HeLa cells; format: toxicity, cell-based; details: hTERT-BJ cells versus HeLa cells, read-out: RatioGI50
[19] = Selectivity index, ratio of GI50 for Cytotoxicity against human hTERT-BJ cells to ratio of GI50 for antiproliferative activity against human HBL100 cells
hTERT-BJ = test: as §5; format: cell-based; details: htert-bj, 48 h
Procedure, shortened: as §4, with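 “modifications. Human tumour lines or fibroblasts in RPMI 1640 with 1 mM glutamine, 5% FBS and antibiotics, 37 °C, 5% CO2, low passage.” for “modifications.”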

[20] = molecular target: T1, Histone deacetylase 8 (Homo sapiens) (UniProt Q9BY41); test: Potency index, ratio of inhibition activity of trichostatin to inhibition activity of compound HDAC8 (unknown origin)
T1 sequence (whole entry): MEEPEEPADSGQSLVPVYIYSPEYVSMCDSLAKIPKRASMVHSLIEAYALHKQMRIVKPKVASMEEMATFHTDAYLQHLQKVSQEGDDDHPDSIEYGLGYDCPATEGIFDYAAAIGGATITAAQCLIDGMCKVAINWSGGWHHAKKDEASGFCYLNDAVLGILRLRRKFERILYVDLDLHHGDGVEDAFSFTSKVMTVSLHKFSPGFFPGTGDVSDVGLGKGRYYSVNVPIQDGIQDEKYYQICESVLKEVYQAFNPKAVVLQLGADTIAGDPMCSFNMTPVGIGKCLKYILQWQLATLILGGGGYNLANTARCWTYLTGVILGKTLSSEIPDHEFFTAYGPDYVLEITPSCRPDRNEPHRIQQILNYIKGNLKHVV

Row | Compound | RatioGI50 (SW1573 [1]) | RatioGI50 (SW1573 [2]) | GI50 (SW1573 [3]) | GI50 (HBL-100) | GI50 (T47D [4]) | GI50 (SW1573 [5]) | GI50 (WiDr [6]) | GI50 (SW1573 [7]) | GI50 at 48 h [8] | Activity (HeLa [9]) | GI50 (A549) | GI50 (SW1573 [10]) | GI50 (HeLa [11]) | further results
1 | CCCOC(=[Se])Nc1ccc2c(C)cc(=O)oc2c1 | 3 | 2 | 32 µM | 34 µM | 41 µM | 12 µM | 42 µM | 35 µM | 33 µM | Active | 37 µM | 16 µM | 23 µM | –
2 | CCCCNC(=[Se])Nc1ccc2c(C)cc(=O)oc2c1 | 0.7 | 0.8 | 2.3 µM | 2.3 µM | 2.9 µM | 2.7 µM | 3.8 µM | 2 µM | 3.1 µM | – | 3 µM | 3 µM | 5.2 µM | RatioGI50 (WiDr [12]): <=6; RatioGI50 (T47D [13]): <=6; Activity (HeLa [14]): Active
3 | Cc1cc(=O)oc2cc(N=C=[Se])ccc12 | 0.9 | 1.1 | 29 µM | 5 µM | 3.6 µM | 29 µM | 4.8 µM | 24 µM | 50 µM | Active | 3.6 µM | 27 µM | 12 µM | selectivity ratio [15]: ≤ 14; selectivity ratio [16]: ≤ 14; selectivity ratio [17]: ≤ 14; selectivity ratio [18]: ≤ 14; RatioGI50 [19]: <=14
4 | COC(=[Se])Nc1ccc2c(C)cc(=O)oc2c1 | – | – | – | > 100 µM | > 100 µM | – | > 100 µM | – | – | – | > 100 µM | – | 78 µM | –
5 | COc1ccc(NC(=[Se])Nc2ccc3c(C)cc(=O)oc3c2)cc1 | 2.5 | 1.7 | 24 µM | 38 µM | 33 µM | 10 µM | 23 µM | 25 µM | > 100 µM | Active | 28 µM | 14 µM | 35 µM | –
6 | CCCCOC(=[Se])Nc1ccc2c(C)cc(=O)oc2c1 | – | – | – | – | – | – | – | – | – | – | – | – | – | GI50 (hTERT-BJ): Nd(Insoluble)
7 | Cc1cc(=O)oc2cc(NC(=[Se])Nc3ccccc3)ccc12 | 0.8 | 0.9 | 21 µM | 28 µM | 24 µM | 25 µM | 34 µM | 21 µM | > 100 µM | Active | 28 µM | 23 µM | 24 µM | –
8 | Cc1cc(=O)oc2cc(NC(=[Se])Nc3ccc(C(F)(F)F)cc3)ccc12 | 0.9 | 1.2 | 24 µM | 13 µM | 8.7 µM | 26 µM | 6 µM | 22 µM | 32 µM | Active | 8.6 µM | 20 µM | 21 µM | –
9 | Cc1cc(=O)oc2cc(NC(=[Se])Nc3ccc4c(C)cc(=O)oc4c3)ccc12 | 2.3 | 12 | 55 µM | 3.5 µM | 3.6 µM | 9 µM | 4.5 µM | 21 µM | 4.9 µM | – | 3.2 µM | 4.5 µM | 2.9 µM | RatioGI50 (WiDr [12]): <=6; Ratio [20]: 1.65; RatioGI50 (T47D [13]): <=6; Activity (HeLa [14]): Active
10 | CC[C@]1(O)C[C@@H]2CN(CCc3c([nH]c4ccccc34)[C@@](C(=O)OC)(c3cc4c(cc3OC)N(C)[C@H]3[C@@](O)(C(=O)OC)[C@H](OC(C)=O)[C@]5(CC)C=CCN6CC[C@]43[C@@H]65)C2)C1 [VINBLASTINE] | 1 | – | 2.05 µM | – | – | 0.0008 µM | – | 0.001 µM | – | – | – | 0.0009 µM | – | –
11 | Cc1cc(=O)oc2cc(NC(=[Se])Nc3ccc(Br)cc3)ccc12 | 1 | 0.9 | 9.6 µM | 2.2 µM | 2.8 µM | 16 µM | 3.5 µM | 16 µM | 4.4 µM | – | 2.7 µM | 11 µM | 2.2 µM | RatioGI50 (WiDr [12]): <=6; RatioGI50 (T47D [13]): <=6; Activity (HeLa [14]): Active
12 | CCOC(=[Se])Nc1ccc2c(C)cc(=O)oc2c1 | – | – | – | > 100 µM | > 100 µM | – | > 100 µM | – | – | – | > 100 µM | – | > 100 µM | –
13 | CC(=O)O[C@H]1C(=O)[C@@]2(C)[C@H]([C@H](OC(=O)c3ccccc3)[C@]3(O)C[C@H](OC(=O)[C@H](O)[C@@H](NC(=O)c4ccccc4)c4ccccc4)C(C)=C1C3(C)C)[C@]1(OC(C)=O)CO[C@@H]1C[C@@H]2O [PACLITAXEL] | 3 | – | 0.196 µM | – | – | 0.0016 µM | – | 0.0042 µM | – | – | – | 0.0015 µM | – | –
